For 29 compounds, inhibition results are on record in PubChem BioAssay AID588560 (The Scripps Research Institute Molecular Screening Center, 2011).

Activity calls are given as the source filed them.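 The calls were made as follows: active = inhibition of 50% or more against any one of four protein arginine deiminase enzymes; inactive = the rest.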

Common to all, as to assay: single-point PAD isozyme panel inhibition – biochemical, colorimetric, BAEE substrate, recombinant enzymes, selectivity assay for PAD4 inhibitor project, late-stage follow-up (AID 588560)
Experiment [1] has as its target Protein-arginine deiminase type-2 (Homo sapiens) (UniProt Q9Y2J8). The settings on record: recombinant PAD1-4, BAEE citrulline colorimetric, 15 min; PAD2; at 10 µM; stronger effect = higher value. In a few lines:
(§1)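 Detection: citrulline color absorbance at 540 nm; Material: recombinant PAD1, PAD2, PAD3 or PAD4 enzyme, one isozyme per assay; Schedule: 15 min preincubation and 15 min reaction at 37 °C; Reagent: BAEE substrate at 10 mM.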

The target of experiment [2] is Protein-arginine deiminase type-3 (Homo sapiens) (UniProt Q9ULW8). As to conditions: recombinant PAD1-4, BAEE citrulline colorimetric, 15 min; PAD3; at 10 µM; stronger effect = higher value. The method, boiled down: as §1
Chain of Protein-arginine deiminase type-3 (Homo sapiens) (Q9ULW8 whole entry, looked up): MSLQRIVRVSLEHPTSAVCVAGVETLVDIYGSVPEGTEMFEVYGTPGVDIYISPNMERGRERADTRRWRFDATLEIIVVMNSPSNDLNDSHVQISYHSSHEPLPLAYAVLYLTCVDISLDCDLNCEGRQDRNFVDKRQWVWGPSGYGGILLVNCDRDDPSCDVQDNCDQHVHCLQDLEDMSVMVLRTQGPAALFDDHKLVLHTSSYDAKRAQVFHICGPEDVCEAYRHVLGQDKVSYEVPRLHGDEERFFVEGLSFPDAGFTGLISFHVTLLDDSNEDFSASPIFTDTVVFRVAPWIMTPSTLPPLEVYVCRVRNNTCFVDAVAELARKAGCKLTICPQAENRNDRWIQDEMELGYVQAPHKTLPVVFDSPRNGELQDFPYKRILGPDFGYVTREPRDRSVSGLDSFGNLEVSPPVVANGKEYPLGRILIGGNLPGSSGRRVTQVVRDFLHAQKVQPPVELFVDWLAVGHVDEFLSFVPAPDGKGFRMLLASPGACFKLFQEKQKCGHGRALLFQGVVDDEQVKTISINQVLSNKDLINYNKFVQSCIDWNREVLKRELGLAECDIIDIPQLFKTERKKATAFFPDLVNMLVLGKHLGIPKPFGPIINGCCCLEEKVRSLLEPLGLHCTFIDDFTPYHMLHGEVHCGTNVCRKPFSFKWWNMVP
The target in experiment [3] is Protein-arginine deiminase type-1 (Homo sapiens) (UniProt Q9ULC6). As to conditions: recombinant PAD1-4, BAEE citrulline colorimetric, 15 min; PAD1; at 10 µM; stronger effect = higher value. The method, boiled down: as §1
Chain of Protein-arginine deiminase type-1 (Homo sapiens) (Q9ULC6 whole entry, looked up): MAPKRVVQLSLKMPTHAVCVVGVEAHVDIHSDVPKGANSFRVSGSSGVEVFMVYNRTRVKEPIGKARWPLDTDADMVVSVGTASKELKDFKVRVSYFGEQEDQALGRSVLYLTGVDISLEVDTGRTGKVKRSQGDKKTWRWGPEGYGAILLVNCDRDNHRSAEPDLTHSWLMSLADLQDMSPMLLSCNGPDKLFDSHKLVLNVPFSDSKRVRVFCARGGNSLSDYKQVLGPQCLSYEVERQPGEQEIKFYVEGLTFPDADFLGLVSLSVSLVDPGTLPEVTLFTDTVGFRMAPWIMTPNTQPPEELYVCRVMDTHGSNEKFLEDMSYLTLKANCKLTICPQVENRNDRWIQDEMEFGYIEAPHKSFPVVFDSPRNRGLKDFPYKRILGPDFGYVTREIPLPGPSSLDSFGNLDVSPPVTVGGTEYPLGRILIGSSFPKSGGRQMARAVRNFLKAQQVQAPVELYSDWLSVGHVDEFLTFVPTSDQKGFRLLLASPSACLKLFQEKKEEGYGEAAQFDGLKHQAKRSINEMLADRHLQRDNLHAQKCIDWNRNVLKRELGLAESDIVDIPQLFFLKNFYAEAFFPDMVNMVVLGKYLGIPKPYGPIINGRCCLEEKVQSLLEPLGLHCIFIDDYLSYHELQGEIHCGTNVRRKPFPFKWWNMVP
The target in experiment [4] is Protein-arginine deiminase type-4 (Homo sapiens) (UniProt Q9UM07). As to conditions: recombinant PAD1-4, BAEE citrulline colorimetric, 15 min; PAD4; at 10 µM; stronger effect = higher value. The method, boiled down:
as §1

Chain of Protein-arginine deiminase type-4 (Homo sapiens) (Q9UM07 whole entry, looked up): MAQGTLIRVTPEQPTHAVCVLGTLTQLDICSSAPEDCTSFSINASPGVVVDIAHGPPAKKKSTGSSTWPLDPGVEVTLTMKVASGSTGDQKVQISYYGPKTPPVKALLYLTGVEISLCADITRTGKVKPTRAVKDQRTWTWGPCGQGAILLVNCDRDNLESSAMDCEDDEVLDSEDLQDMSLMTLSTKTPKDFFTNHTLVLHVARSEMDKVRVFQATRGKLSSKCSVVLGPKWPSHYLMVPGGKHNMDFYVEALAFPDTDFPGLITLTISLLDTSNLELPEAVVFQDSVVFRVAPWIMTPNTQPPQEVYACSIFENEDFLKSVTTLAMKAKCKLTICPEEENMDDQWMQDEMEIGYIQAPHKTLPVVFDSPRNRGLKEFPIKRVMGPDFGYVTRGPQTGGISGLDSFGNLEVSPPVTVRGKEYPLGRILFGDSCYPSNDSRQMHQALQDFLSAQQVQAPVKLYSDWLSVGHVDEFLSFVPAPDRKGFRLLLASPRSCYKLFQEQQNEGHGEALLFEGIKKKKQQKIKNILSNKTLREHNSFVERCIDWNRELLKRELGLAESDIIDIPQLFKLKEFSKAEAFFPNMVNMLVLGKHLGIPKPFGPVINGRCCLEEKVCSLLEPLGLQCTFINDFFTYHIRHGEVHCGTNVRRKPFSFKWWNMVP
Chain of Protein-arginine deiminase type-2 (Homo sapiens) (Q9Y2J8 whole entry, looked up): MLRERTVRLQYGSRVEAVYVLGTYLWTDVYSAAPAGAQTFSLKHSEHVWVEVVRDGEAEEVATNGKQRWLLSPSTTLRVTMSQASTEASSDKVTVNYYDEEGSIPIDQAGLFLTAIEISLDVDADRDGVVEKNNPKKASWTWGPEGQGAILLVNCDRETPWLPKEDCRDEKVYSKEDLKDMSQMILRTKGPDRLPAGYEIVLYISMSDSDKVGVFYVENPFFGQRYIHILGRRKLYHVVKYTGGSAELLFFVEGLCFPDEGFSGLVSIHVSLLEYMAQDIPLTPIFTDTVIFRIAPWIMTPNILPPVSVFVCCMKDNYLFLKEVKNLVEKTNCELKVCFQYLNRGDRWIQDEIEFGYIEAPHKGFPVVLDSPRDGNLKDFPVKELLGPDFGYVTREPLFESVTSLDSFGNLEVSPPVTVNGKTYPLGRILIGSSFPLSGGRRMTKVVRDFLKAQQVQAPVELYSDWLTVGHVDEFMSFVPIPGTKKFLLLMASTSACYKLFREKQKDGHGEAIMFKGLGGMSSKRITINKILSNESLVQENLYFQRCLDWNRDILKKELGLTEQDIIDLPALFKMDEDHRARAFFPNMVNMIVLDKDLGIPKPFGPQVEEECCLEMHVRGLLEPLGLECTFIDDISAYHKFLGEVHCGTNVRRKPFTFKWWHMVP

By inhibition is commonly meant the change of the read-out against control, counted positive when it falls. For the compound `COC1=C(Br)C(=O)c2ncccc2C1=O`, the inhibition is 88% in experiment [1], 7% (inactive) in experiment [2] and 75% in experiment [3].
For `COC(=O)c1nc(C(=O)OC)c(N)c(-c2ccccc2Br)c1C`, the inhibition is -22% (inactive) in experiment [1], -30% (inactive) in experiment [2] and -6% (inactive) in experiment [3].
As to `O=C1C(O)=C(O)C(=O)c2ncccc21`, the inhibition was 41% (inactive) in experiment [1], 83% in experiment [4], 96% in experiment [2] and 39% (inactive) in experiment [3].
The corresponding values for `O=C1C=C(Br)C(=O)c2ncccc21` are 14% (inactive), 56%, 76% and -17% (inactive).
As for `COC(=O)c1nnc(C(=O)OC)c(-c2ccc3cc(OC)ccc3n2)n1`, the inhibition in experiment [1] was -14% (inactive); in experiment [2], 15% (inactive); in experiment [3], -21% (inactive).
Consider `O=C1C(Br)=CC(=O)c2ncccc21`, for which the inhibition was 12% (inactive) in experiment [1], 10% (inactive) in experiment [4], 10% (inactive) in experiment [2] and -57% (inactive) in experiment [3].
Take `COC(=O)c1nc(-c2ccc3c(n2)C(=O)C(Br)=CC3=O)c2[nH]c3ccccc3c2c1C`: the inhibition in experiment [1] was -15% (inactive); in experiment [2], -16% (inactive); in experiment [3], -24% (inactive).
Taken in the same sequence, the figures for `COC(=O)c1nnc(C(=O)OC)c(-c2ccc3c([N+](=O)[O-])c(OC)ccc3n2)n1` were 7% (inactive), 18% (inactive) and -38% (inactive).
In the case of `NC1=CC(=O)c2cccnc2C1=O`, the inhibition in experiment [1] is 89%; in experiment [4], 99%; in experiment [2], 100%; in experiment [3], 70%.
Consider `COC(=O)c1cccc(-c2ccc3ccc(Br)c(O)c3n2)n1`, for which the results for the inhibition in experiment [1], in experiment [2] and in experiment [3] were -22% (inactive), -28% (inactive) and -5% (inactive), respectively.
The corresponding values for `COc1ccc2nc(C#N)ccc2c1[N+](=O)[O-]` are 2% (inactive), 16% (inactive) and -24% (inactive).
Consider `COC(=O)c1cccc(-c2ccc3c(n2)C(=O)C(N)=CC3=O)n1`, for which the figures for the inhibition in experiment [1], in experiment [2] and in experiment [3] were 92%, 84% and 75%, respectively.
The corresponding values for `COC(=O)c1nc(C(C)=O)c2[nH]c3ccccc3c2c1C` are -29% (inactive), -20% (inactive) and 5% (inactive).
Taken in the same sequence, the figures for `COC(=O)c1cc(-c2ccccc2)c(C(=O)OC)c(-c2ccc3ccccc3n2)n1` were -18% (inactive), 16% (inactive) and -20% (inactive).
Consider `COC(=O)c1nc(C(=O)OC)c(NC(C)=O)c(-c2ccccc2Br)c1C`, for which the inhibition in experiment [1] was -19% (inactive); in experiment [2], -30% (inactive); in experiment [3] it was -20% (inactive).
As for `COC1=C(N)C(=O)c2ncccc2C1=O`, the inhibition in experiment [1] was 78%; in experiment [4], 87%; in experiment [2] it was 100%; in experiment [3], 57%.
Regarding `NC1=CC(=O)c2ccc(-c3ccccn3)nc2C1=O`, the figures for the inhibition in experiment [1], in experiment [2] and in experiment [3] were 101%, 90% and 73%, respectively.
In the case of `CCOC(=O)c1nc(C(=O)OCC)c(C(=O)OCC)c(-c2ccc(OC)c(OC)c2OCc2ccccc2)c1C`, the inhibition in experiment [1] is -31% (inactive); in experiment [2], -7% (inactive); in experiment [3], -15% (inactive).
Regarding `NC1=CC(=O)c2ccc(-c3cccc(C(=O)O)n3)nc2C1=O`, the inhibition in experiment [1] was 85%; in experiment [4], 98%; in experiment [2], 97%; in experiment [3], 71%.
Regarding `COC(=O)c1cccc(-c2ccc3c(n2)C(=O)C(Br)=CC3=O)n1`, the inhibition in experiment [1] was -26% (inactive); in experiment [2], -43% (inactive); in experiment [3], 0% (inactive).
The corresponding values for `O=C(O)c1cccc(-c2ccc3ccc(Br)c(OCc4ccccc4)c3n2)n1` are -18% (inactive), -7% (inactive) and -23% (inactive).
Consider `COC1=C(Br)C(=O)c2nc(-c3ccccn3)ccc2C1=O`, for which the inhibition in experiment [1] is 62%; in experiment [4], 91%; in experiment [2], 100%; in experiment [3], 50%.
As for `NC1=C(N)C(=O)c2ccccc2C1=O`, the inhibition was 28% (inactive) in experiment [1], 43% (inactive) in experiment [4], 44% (inactive) in experiment [2] and 22% (inactive) in experiment [3].
Regarding `COc1ccc2ncccc2c1[N+](=O)[O-]`, the inhibition in experiment [1] is 17% (inactive); in experiment [2], 19% (inactive); in experiment [3] it was -12% (inactive).
The corresponding values for `COc1ccc2nc(C#N)ccc2c1` are 35% (inactive), 8% (inactive) and -37% (inactive).
Taken in the same sequence, the figures for `COC(=O)c1nnc(C(=O)OC)c(-c2ccc3ccccc3n2)n1` were -13% (inactive), 24% (inactive) and -41% (inactive).
Consider `NC1=CC(=O)c2ccc(-c3cc(C(=O)O)ccc3N)nc2C1=O`, for which the inhibition was -19% (inactive) in experiment [1], 13% (inactive) in experiment [4], 8% (inactive) in experiment [2] and -13% (inactive) in experiment [3].
The corresponding values for `COC1=C(I)C(=O)c2nc(C#N)ccc2C1=O` are 63%, 97%, 98% and 60%.
For the compound `COC1=CC(=O)c2nc(C#N)ccc2C1=O`, the inhibition was 88% in experiment [1], 97% in experiment [4], 99% in experiment [2] and 68% in experiment [3].
